Activity calls are given as the source filed them. The calls are words filed in the database; no cut-off is given here.
Experiments:
A549 = test: Anticancer activity against human A549 cells assessed as cell growth inhibition at 10 uM incubated for 48 hrs by sulforhodamine B assay; format: functional; details: read-out: GI
Procedure, shortened: (§1)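 NCI-60 screen: cell lines grown in RPMI 1640 with 5% FBS and 2 mM L-glutamine, plated in 96-well plates at 5,000–40,000 cells/well depending on doubling time. Each line has one single-dose arm at 10 µM and one dose-response arm giving GI50.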

HCC 2998 [1] = test: Anticancer activity against human HCC 2998 cells assessed as cell growth inhibition at 10 uM incubated for 48 hrs by sulforhodamine B assay; format: functional; details: read-out: GI; procedure, shortened: as §1
HCT-116 = test: Anticancer activity against human HCT-116 cells assessed as cell growth inhibition at 10 uM incubated for 48 hrs by sulforhodamine B assay; format: functional; details: read-out: GI; procedure, shortened: as §1
KM12 = test: Anticancer activity against human KM12 cells assessed as cell growth inhibition at 10 uM incubated for 48 hrs by sulforhodamine B assay; format: functional; details: read-out: GI; procedure, shortened: as §1
SF-268 = test: Anticancer activity against human SF-268 cells assessed as cell growth inhibition at 10 uM incubated for 48 hrs by sulforhodamine B assay; format: functional; details: read-out: GI
Procedure, shortened: (§2)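 NCI DTP 60-cell-line screen run at National Cancer Institute. Cells grown in RPMI 1640 with 5% fetal bovine serum and 2 mM L-glutamine, seeded at 5,000–40,000 cells/well depending on doubling time. Single-dose screen at 10 µM gives growth percentage; dose-response series gives GI50.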

SF-295 = test: Anticancer activity against human SF-295 cells assessed as cell growth inhibition at 10 uM incubated for 48 hrs by sulforhodamine B assay; format: functional; details: read-out: GI; procedure, shortened: as §2
MDA-MB-435 = test: Anticancer activity against human MDA-MB-435 cells assessed as cell growth inhibition at 10 uM incubated for 48 hrs by sulforhodamine B assay; format: functional; details: read-out: GI; procedure, shortened: as §2
SK-MEL-5 = test: Anticancer activity against human SK-MEL-5 cells assessed as cell growth inhibition at 10 uM incubated for 48 hrs by sulforhodamine B assay; format: functional; details: read-out: GI; procedure, shortened: as §2
OVCAR-5 = test: Anticancer activity against human OVCAR-5 cells assessed as cell growth inhibition at 10 uM incubated for 48 hrs by sulforhodamine B assay; format: functional; details: read-out: GI; procedure, shortened: as §2
RXF 393 [2] = test: Anticancer activity against human RXF 393 cells assessed as cell growth inhibition at 10 uM incubated for 48 hrs by sulforhodamine B assay; format: functional; details: read-out: GI; procedure, shortened: as §2
Hs-578T = test: Anticancer activity against human Hs-578T cells assessed as cell growth inhibition at 10 uM incubated for 48 hrs by sulforhodamine B assay; format: functional; details: read-out: GI; procedure, shortened: as §1
HOP-92 = test: Anticancer activity against human HOP-92 cells assessed as cell growth inhibition at 10 uM incubated for 48 hrs by sulforhodamine B assay; format: functional; details: read-out: GI; procedure, shortened: as §1
CCRF-CEM = test: Anticancer activity against human CCRF-CEM cells assessed as cell growth inhibition incubated for 48 hrs by sulforhodamine B assay; format: functional; procedure, shortened: as §1
K562 = test: Anticancer activity against human K562 cells assessed as cell growth inhibition incubated for 48 hrs by sulforhodamine B assay; format: functional; procedure, shortened: as §1
MOLT-4 = test: Anticancer activity against human MOLT-4 cells assessed as cell growth inhibition incubated for 48 hrs by sulforhodamine B assay; format: functional; procedure, shortened: as §2
NCI-H522 = test: Anticancer activity against human NCI-H522 cells assessed as cell growth inhibition incubated for 48 hrs by sulforhodamine B assay; format: functional; procedure, shortened: as §2
COLO 205 = test: Anticancer activity against human COLO 205 cells assessed as cell growth inhibition incubated for 48 hrs by sulforhodamine B assay; format: functional; procedure, shortened: as §1
HCC 2998 [3] = test: Anticancer activity against human HCC 2998 cells assessed as cell growth inhibition incubated for 48 hrs by sulforhodamine B assay; format: functional; procedure, shortened: as §1
HCT-15 = test: Anticancer activity against human HCT-15 cells assessed as cell growth inhibition incubated for 48 hrs by sulforhodamine B assay; format: functional; procedure, shortened: as §1
SK-MEL-28 = test: Anticancer activity against human SK-MEL-28 cells assessed as cell growth inhibition incubated for 48 hrs by sulforhodamine B assay; format: functional; procedure, shortened: as §2
UACC-257 = test: Anticancer activity against human UACC-257 cells assessed as cell growth inhibition incubated for 48 hrs by sulforhodamine B assay; format: functional
OVCAR-3 = test: Anticancer activity against human OVCAR-3 cells assessed as cell growth inhibition incubated for 48 hrs by sulforhodamine B assay; format: functional; procedure, shortened: as §2
RXF 393 [4] = test: Anticancer activity against human RXF 393 cells assessed as cell growth inhibition incubated for 48 hrs by sulforhodamine B assay; format: functional; procedure, shortened: as §2
TK-10 = test: Anticancer activity against human TK-10 cells assessed as cell growth inhibition incubated for 48 hrs by sulforhodamine B assay; format: functional
PC-3 = test: Anticancer activity against human PC-3 cells assessed as cell growth inhibition incubated for 48 hrs by sulforhodamine B assay; format: functional; procedure, shortened: as §2
DU-145 = test: Anticancer activity against human DU-145 cells assessed as cell growth inhibition incubated for 48 hrs by sulforhodamine B assay; format: functional; procedure, shortened: as §1
MDA-MB-231 = test: Anticancer activity against human MDA-MB-231 cells assessed as cell growth inhibition incubated for 48 hrs by sulforhodamine B assay; format: functional; procedure, shortened: as §2
CAKI-1 = test: Anticancer activity against human CAKI-1 cells assessed as cell growth inhibition at 10 uM incubated for 48 hrs by sulforhodamine B assay; format: functional; details: read-out: GI; procedure, shortened: as §1
SN12C = test: Anticancer activity against human SN12C cells assessed inhibition of cell growth after 48 hrs by CellTiter-Glo luminescent assay; format: functional, cell-based
Procedure, shortened: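 Renal lines grown in RPMI 1640 with 5% FBS and 2 mM L-glutamine, seeded into 384-well plates at 5,000–10,000 cells/well, held 2–3 h at 37 °C, 5% CO2. DMSO stocks (20 mM) serially halved ten times and added at 1:100. Cells exposed 48 h at 37 °C; CellTiter-Glo added, 10 min at room temperature, luminescence read.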

ACHN = test: Anticancer activity against human ACHN cells assessed inhibition of cell growth after 48 hrs by CellTiter-Glo luminescent assay; format: functional, cell-based
Procedure, shortened: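 Renal lines grown in RPMI 1640 with 5% FBS and 2 mM L-glutamine, plated at 5,000–10,000 cells/well in 384-well plates and held 2–3 h at 37 °C, 5% CO2. Compounds were made as 20 mM DMSO stocks, given as ten 2-fold serial dilutions diluted 1:100 into cells, and incubated 48 h. Read-out was CellTiter-Glo luminescence after 10 min at room temperature.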

[5] = Anticancer activity against human CLL cells assessed as reduction in cell viability incubated for 24 hrs by Annexin/PI staining based fluorescence assay; format: functional
Procedure, shortened: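 CLL lymphocytes were taken from patients' peripheral blood (n=3) by Ficoll-Hypaque, suspended in 10% autologous plasma in RPMI, and exposed to 1, 5, 10, 20, 50 and 100 µM. Viability was measured by annexin V/propidium iodide binding. IC50 comes from one representative patient.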

CLL cell = test: Induction of DNA damage in chronic lymphocytic leukemia patient lymphocytes assessed as gamma-H2Ax phosphorylation at Ser139 residue at 10 uM after 24 hrs by FITC-staining based flow cytometry; format: functional; details: Homo sapiens
Procedure, shortened: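 Patient CLL lymphocytes, Ficoll-hypaque isolated, in RPMI with 10% autologous plasma, untreated or exposed to 10 µM for 24 h. Cells washed in PBS, fixed in ice-cold 70% ethanol and held at −20 °C. Then permeabilised, stained with FITC anti-H2AX Ser139 antibody and read by flow cytometry.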

DNA = test: Induction of [32P]-labeled 49-mer oligonucleotide duplex DNA 25 (unknown origin) interstrand cross-linking at 2 mM for 48 hrs in presence of 2mM H2O2 by PAGE; format: functional

GI50 (CCRF-CEM): 2000 nM
GI50 (K562): 2000 nM
GI50 (MOLT-4): 2000 nM
GI50 (NCI-H522): 2000 nM
GI50 (COLO 205): 2000 nM
GI50 (HCC 2998 [3]): 2000 nM
GI50 (HCT-15): 2000 nM
GI50 (SK-MEL-28): 2000 nM
GI50 (OVCAR-3): 2000 nM
GI50 (PC-3): 2000 nM
GI50 (DU-145): 2000 nM
GI50 (MDA-MB-231): 2000 nM
IC50 (ACHN): 20000 nM
Compound: COc1cc(CBr)c(B2OC(C)(C)C(C)(C)O2)c(CBr)c1
inhibition of growth at 10 µM (A549): < 50%
inhibition of growth at 10 µM (HCC 2998 [1]): < 50%
inhibition of growth at 10 µM (HCT-116): < 50%
inhibition of growth at 10 µM (KM12): < 50%
inhibition of growth at 10 µM (SF-268): < 50%
inhibition of growth at 10 µM (SF-295): < 50%
inhibition of growth at 10 µM (MDA-MB-435): < 50%
inhibition of growth at 10 µM (SK-MEL-5): < 50%
inhibition of growth at 10 µM (OVCAR-5): < 50%
inhibition of growth at 10 µM (RXF 393 [2]): < 50%
inhibition of growth at 10 µM (Hs-578T): < 50%
inhibition of growth at 10 µM (HOP-92): < 50%
GI50 (UACC-257): 2000 nM
GI50 (RXF 393 [4]): 2000 nM
GI50 (TK-10): 2000 nM
inhibition of growth at 10 µM (CAKI-1): < 50%
IC50 (SN12C): 18600 nM
IC50 [5]: 28400 nM
Activity (CLL cell): Active
Activity (DNA): 36%

Source: ChEMBL document CHEMBL5260806, “Hydrogen peroxide activated quinone methide precursors with enhanced DNA cross-linking capability and cytotoxicity towards cancer cells” (Eur J Med Chem, 2017)
